Source: ChEMBL document CHEMBL1817569, “Synthesis, antifungal activity and QSAR study of 2-arylhydroxynitroindoles” (Eur J Med Chem, 2011)

Each molecule was assayed on Venturia inaequalis (assay: Fungicidal activity against Venturia inaequalis assessed as mycelium growth inhibition at 30 ug/mL after 72 hrs). Conditions: read-out: GI.
Format: functional
Procedure, shortened: (§1)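 Radial mycelial growth test on potato-saccharose agar mixed with compound at a single concentration. Plates are inoculated with inverted 3-mm fungus-coated discs and incubated at 25 °C. Colony diameter (mm) is read at 72 h against medium without sample. Inhibition I = [(DC − DT)/DC] × 100%. Three replicates.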
`O=[N+]([O-])c1cc(O)c2cc(-c3ccc(O)cc3)[nH]c2c1` gave an inhibition of growth at 30 µg/mL of 20%.
In the case of `O=[N+]([O-])c1cc(O)c2c(CCn3cncn3)c(-c3ccc(F)cc3)[nH]c2c1`, the inhibition of growth at 30 µg/mL is reported as 2%.
`O=[N+]([O-])c1cc(O)c2cc(-c3ccc(Br)cc3)[nH]c2c1` was tested, and the inhibition of growth at 30 µg/mL was 15%.
With `O=[N+]([O-])c1cc(O)c2cc(-c3ccc(C(F)(F)F)cc3)[nH]c2c1` the inhibition of growth at 30 µg/mL was 53%.
For `O=[N+]([O-])c1cc(O)c2cc(-c3ccc(F)cc3)[nH]c2c1`, the inhibition of growth at 30 µg/mL was 60%.

What follows are molecules tested on Rhizoctonia solani (assay: Fungicidal activity against Rhizoctonia solani assessed as mycelium growth inhibition at 30 ug/mL after 72 hrs). Conditions: read-out: GI.
Format: functional
Procedure, shortened: as §1
`O=[N+]([O-])c1cc(O)c2cc(-c3ccc(O)cc3)[nH]c2c1` showed an inhibition of growth at 30 µg/mL of 38%.
`O=[N+]([O-])c1cc(O)c2c(CCn3cncn3)c(-c3ccc(F)cc3)[nH]c2c1` was tested, and the inhibition of growth at 30 µg/mL was 31%.
For `O=[N+]([O-])c1cc(O)c2cc(-c3ccc(Br)cc3)[nH]c2c1`, the inhibition of growth at 30 µg/mL was 11%.
With `O=[N+]([O-])c1cc(O)c2cc(-c3ccc(C(F)(F)F)cc3)[nH]c2c1` the inhibition of growth at 30 µg/mL was 82%.
Work on `O=[N+]([O-])c1cc(O)c2cc(-c3ccc(F)cc3)[nH]c2c1` yielded an inhibition of growth at 30 µg/mL of 96%.

The molecules below were run on Sclerotinia sclerotiorum (assay: Fungicidal activity against Sclerotinia sclerotiorum assessed as mycelium growth inhibition at 30 ug/mL after 72 hrs). Conditions: read-out: GI.
Format: functional
Procedure, shortened: as §1
In the case of `O=[N+]([O-])c1cc(O)c2cc(-c3ccc(O)cc3)[nH]c2c1`, the inhibition of growth at 30 µg/mL is reported as 19%.
`O=[N+]([O-])c1cc(O)c2c(CCn3cncn3)c(-c3ccc(F)cc3)[nH]c2c1` gave an inhibition of growth at 30 µg/mL of 17%.
With `O=[N+]([O-])c1cc(O)c2cc(-c3ccc(Br)cc3)[nH]c2c1` the inhibition of growth at 30 µg/mL was 14%.
With `O=[N+]([O-])c1cc(O)c2cc(-c3ccc(C(F)(F)F)cc3)[nH]c2c1` the inhibition of growth at 30 µg/mL was 70%.
With `O=[N+]([O-])c1cc(O)c2cc(-c3ccc(F)cc3)[nH]c2c1` the inhibition of growth at 30 µg/mL was 48%.

These molecules were tested on Bipolaris sorokiniana (assay: Fungicidal activity against Bipolaris sorokiniana assessed as mycelium growth inhibition at 30 ug/mL after 72 hrs). Conditions: read-out: GI.
Format: functional
Procedure, shortened: as §1
Molecule `O=[N+]([O-])c1cc(O)c2cc(-c3ccc(O)cc3)[nH]c2c1` has an inhibition of growth at 30 µg/mL of 18%.
`O=[N+]([O-])c1cc(O)c2c(CCn3cncn3)c(-c3ccc(F)cc3)[nH]c2c1` showed an inhibition of growth at 30 µg/mL of 52%.
For `O=[N+]([O-])c1cc(O)c2cc(-c3ccc(Br)cc3)[nH]c2c1`, the inhibition of growth at 30 µg/mL was 5%.
For `O=[N+]([O-])c1cc(O)c2cc(-c3ccc(C(F)(F)F)cc3)[nH]c2c1`, the inhibition of growth at 30 µg/mL was 74%.
Work on `O=[N+]([O-])c1cc(O)c2cc(-c3ccc(F)cc3)[nH]c2c1` yielded an inhibition of growth at 30 µg/mL of 35%.

What follows are molecules tested on Fusarium oxysporum (assay: Fungicidal activity against Fusarium oxysporum assessed as mycelium growth inhibition at 30 ug/mL after 72 hrs). Conditions: read-out: GI.
Format: functional
Procedure, shortened: as §1
For `O=[N+]([O-])c1cc(O)c2cc(-c3ccc(O)cc3)[nH]c2c1`, the inhibition of growth at 30 µg/mL was 27%.
`O=[N+]([O-])c1cc(O)c2c(CCn3cncn3)c(-c3ccc(F)cc3)[nH]c2c1` showed an inhibition of growth at 30 µg/mL of 28%.
`O=[N+]([O-])c1cc(O)c2cc(-c3ccc(Br)cc3)[nH]c2c1` gave an inhibition of growth at 30 µg/mL of 12%.
With `O=[N+]([O-])c1cc(O)c2cc(-c3ccc(C(F)(F)F)cc3)[nH]c2c1` the inhibition of growth at 30 µg/mL was 71%.
With `O=[N+]([O-])c1cc(O)c2cc(-c3ccc(F)cc3)[nH]c2c1` the inhibition of growth at 30 µg/mL was 58%.

These molecules were tested on Fusarium verticillioides (assay: Fungicidal activity against Fusarium moniliforme assessed as mycelium growth inhibition at 30 ug/mL after 72 hrs). Conditions: read-out: GI.
Format: functional
Procedure, shortened: as §1
`O=[N+]([O-])c1cc(O)c2cc(-c3ccc(O)cc3)[nH]c2c1` showed an inhibition of growth at 30 µg/mL of 39%.
Work on `O=[N+]([O-])c1cc(O)c2c(CCn3cncn3)c(-c3ccc(F)cc3)[nH]c2c1` yielded an inhibition of growth at 30 µg/mL of 30%.
`O=[N+]([O-])c1cc(O)c2cc(-c3ccc(Br)cc3)[nH]c2c1` was tested, and the inhibition of growth at 30 µg/mL was 21%.
`O=[N+]([O-])c1cc(O)c2cc(-c3ccc(C(F)(F)F)cc3)[nH]c2c1` was tested, and the inhibition of growth at 30 µg/mL was 84%.
Molecule `O=[N+]([O-])c1cc(O)c2cc(-c3ccc(F)cc3)[nH]c2c1` has an inhibition of growth at 30 µg/mL of 73%.
